Measurements: ChEMBL document CHEMBL1124913, “Aqua[1-(2,6-dichloro-4-hydroxyphenyl)-2- phenylethylenediamine](sulfato)platinum-(II) complexes with variable substituents in the 2-phenyl ring. 1. Synthesis and antitumor and estrogenic properties” (J Med Chem, 1990)
Values joined by “and” are separate entries in the source; they are usually repeats but may differ in a detail not shown here. Equal entries are not always repeated.

Experiments:
[1] = biological target: T1, Estrogen receptor (Mus musculus) (UniProt O08537+P19785); assay: Administered subcutaneously on three consecutive days at a dose of 1000 uM /Kg.; type: functional
Outline: (§1)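 Immature female NMRI mice, 19 days old, in groups of six. Compounds were dissolved in water and given as 0.1 mL sc on days 1, 2 and 3; controls got vehicle and standards got estrone 0.4 μg. Animals were killed 24 h after the last dose. Uteri were fixed in Bouin solution, dried at 100 °C for 18 h and weighed. E = [uterine dry weight (mg)/body weight (g)]100, and estrogenic effect = (E_T − E_V)/(E_S − E_V)100.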

[2] = biological target: T1, Estrogen receptor (Mus musculus); assay: (§2) Administered subcutaneously on three consecutive days at a dose of 100 uM /Kg.; type: functional; outline: as §1
Mus musculus [3] = assay: Ratio of median survival time of tested group to that of control group of animals was reported at a concentration of 10 uM/Kg; type: functional, organism-based
Outline: (§3)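 P388 leukemia was passaged in female DBA/2 mice. Female CDF1 mice (18–22 g) received 1×10^6 cells ip in PBS on day 0. Groups of six (ten for solvent control) were dosed ip with aqueous solutions on days 1, 5 and 9. Median survival time = X + Y/2, with X and Y the first days reaching N/2 and N/2 + 1 deaths. %T/C = treated/control median survival ×100.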

P388 [4] = assay: In vivo antitumor effect on P388 Leukemia in CDF1 mice, median survival time in days at 10 uM/kg; type: functional, organism-based; details: Mus musculus; outline: as §3
Mus musculus [5] = assay: Ratio of median survival time of tested group to that of control group of animals was reported at a concentration of 20 uM/Kg; type: functional, organism-based; outline: as §3
P388 [6] = assay: In vivo for antitumor effect on P388 Leukemia of the CDF1 and median survival time of the animals in days was reported at a concentration of 40 uM/Kg; type: functional, organism-based; details: Mus musculus; outline: as §3
P388 [7] = assay: In vivo for antitumor effect on P388 Leukemia of the CDF1, and median survival time of the animals in days was reported at a concentration of 40 uM/Kg; type: functional, organism-based; details: Mus musculus; outline: as §3
P388 [8] = assay: In vivo for antitumor effect on P388 Leukemia of the CDF1 mouse at dose 20 uM/kg administered intraperitoneally; type: functional, organism-based; outline: as §3
P388 [9] = assay: In vivo for antitumor effect on P388 Leukemia of the CDF1 and median survival time of the animals in days was reported at a concentration of 10 uM/Kg; type: functional, organism-based; details: Mus musculus; outline: as §3
[10] = biological target: T1, Estrogen receptor (Mus musculus); assay: Administered subcutaneously on three consecutive days at a dose of 1000 uM /Kg; type: functional; outline: as §1
P388 [11] = assay: In vivo for antitumor effect on P388 Leukemia of the CDF1 and median survival time of the animals in days was reported at a concentration of 20 uM/Kg; type: functional, organism-based; details: Mus musculus; outline: as §3
[12] = biological target: T1, Estrogen receptor (Mus musculus); assay: (§4) Administered subcutaneously on three consecutive days at a dose of 10 uM /Kg.; type: functional; outline: as §1
P388 [13] = assay: In vivo for antitumor effect on P388 Leukemia of the CDF1 mouse at dose 40 uM/kg administered intraperitoneally; type: functional, organism-based; outline: as §3
P388 [14] = assay: In vivo for antitumor effect on P388 Leukemia of the CDF1 mouse at dose 10 uM/kg administered intraperitoneally; type: functional, organism-based; outline: as §3
[15] = biological target: T1, Estrogen receptor (Mus musculus); assay: as §4; type: functional; outline: as §1; remark: listed apart in the source
[16] = biological target: T1, Estrogen receptor (Mus musculus); assay: Estrogenic effect on subcutaneous 100 uM/kg dose for 3 days; type: functional; outline: as §1
[17] = biological target: T1, Estrogen receptor (Mus musculus); assay: as §2; type: functional; outline: as §1; remark: listed apart in the source
[18] = biological target: T1, Estrogen receptor (Mus musculus); assay: Estrogenic effect on subcutaneous 10 uM/kg dose for 3 days; type: functional; outline: as §1
P388 [19] = assay: In vivo antitumor effect on P388 Leukemia in CDF1 mice, median survival time in days at 20 umol/kg; type: functional, organism-based; details: Mus musculus; outline: as §3
[20] = biological target: T1, Estrogen receptor (Mus musculus); assay: Estrogenic effect on subcutaneous 1000 umol/kg dose for 3 days; type: functional; outline: as §1
Mus musculus [21] = assay: Ratio of median survival time of tested group to that of control group of animals was reported at a concentration of 40 uM/Kg; type: functional, organism-based; outline: as §3
P388 [22] = assay: In vivo antitumor effect on P388 Leukemia in CDF1 mice, median survival time in days at 5 umol/kg; type: functional, organism-based; details: Mus musculus; outline: as §3
Mus musculus [23] = assay: Ratio of median survival time of tested group to control group at 5 umol/kg; type: functional, organism-based; outline: as §3
P388 [24] = assay: In vivo antitumor effect on P388 Leukemia in CDF1 mice at 5 umol/kg intraperitoneal dose; type: functional, organism-based; details: Mus musculus; outline: as §3

Estrogenic effect [1] | Estrogenic effect [2] [%] | Estrogenic effect [10] [%] | Estrogenic effect [12] | Estrogenic effect [15] | Estrogenic effect [17] | Substance | T/C (Mus musculus [3]) | MST (P388 [4]) | T/C (Mus musculus [5]) | MST (P388 [6]) | MST (P388 [7]) | T-C (P388 [8]) | MST (P388 [9]) | MST (P388 [11]) | T-C (P388 [13]) | T-C (P388 [14]) | T/C (Mus musculus [21]) | other results
19 and 32 | 0 | 0 | 0% |  |  | Aqua[erythro-1-(-3-hydroxyhenyl)-2-(2,6-dichloro-4-hydroxyphenyl) ethylenediamine](sulfato) platinum (II)(erythro-4-Ptso4) | 156% and 163% | 13 | 161% and 169% | 15.5 | 8 | -1.7 g and -1.9 g | 14 | 14.5 and 13.5 | -4.6 g and -2.6 g | -0.9 g and -1.5 g |  | 
86 and 91 | 141 | 117 | 39% | 9 and 11 | 21 and 22 | Aqua[threo-1-(-2-chloro-4-hydroxyhenyl)-2-(2,6-dichloro-4-hydroxyphenyl) ethylenediamine](sulfato) platinum (II)(threo-9-Ptso4) |  | 14 | 155% and 144% | 14 | 14.5 | -1.8 g and -1.2 g | 11.5 | 13 | -2.9 g and -1.9 g | -1.8 g and -2.4 g | 161% and 155% | Estrogenic effect [16]: 14%; Estrogenic effect [18]: 10%; MST (P388 [19]): 14; Estrogenic effect [20]: 35%
20 and 52 |  |  | 1% and 0% | 9 and 11 | 11 and 13 | Aqua [threo-1-(-2-fluoro-4-hydroxyhenyl)-2-(2,6-dichloro-4-hydroxyphenyl) ethylenediamine](sulfato) platinum (II) | 155% and 133% |  | 166% and 155% | 15.5 and 14 |  | -2.2 g and -1.2 g | 14 and 12 | 15 and 14 | -3.8 g and -2.4 g |  | 172% and 155% | 
 |  |  |  |  |  | CISPLATIN |  |  |  |  |  |  |  |  |  |  |  | MST (P388 [22]): 19; T/C (Mus musculus [23]): 238%; T-C (P388 [24]): -3.8 g
